# M1 antagonist: antagonists of rat M1 muscarinic receptor; CHO-M1 cells, Fluo-4 calcium, ACh EC80 antagonist mode; active compounds read low; B-score at 10 µM; 64,000 tested, 3.4% active; AID 628, 2007;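 active = calcium fluorescence response, raw or row-and-column corrected B-score, differing from the plate sample mean either way at a set confidence level, mostly lower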
# D1 allo mod: D1 CRE-luciferase signal change, two-sided – cell-based, HEK293 D1, dopamine EC30, D1 allosteric modulator project, primary screen; D(1A) dopamine receptor (Homo sapiens), P21728; dopamine EC30 potentiation; actives deviate in either direction; B-score at 10 µM; 58,000 tested, 5.9% active;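 active = luminescence count or its row- and column-corrected plate score outside the 99.7% band of the plate's sample wells, on either side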
# TNAP act mid DEA: human TNAP enzyme activators, primary screen, biochemical, luminescent, intermediate phosphate acceptor level; Alkaline phosphatase, tissue-nonspecific isozyme (Homo sapiens), P05186; purified TNAP, CDP-star luminescence, 100 mM DEA, 30 min; active compounds read high; scale: 0 levamisole-inhibited, 1 vehicle-only enzyme; activation factor at 20 µM; 64,000 tested, under 10 active; AID 813, 2007;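 active = activation factor of at least 2 at 20 µM, relative to controls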
# M1 ag: M1 muscarinic receptor agonists, primary screen, CHO-M1 cells, Fluo-4 calcium, agonist mode | Muscarinic acetylcholine receptor M1 | Fluo-4 calcium fluorescence; active compounds read high | B-score at 10 µM | 64,000 tested, 3% active | AID 626, 2007;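 active = fluorescence rise, raw or as B-score row- and column-corrected plate score, outside the 99.7% band of its plate's samples, either direction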
# S1P3 ag: human S1P3 receptor agonists, primary screen, cell-based, primary and confirmation, NFAT-BLA reporter | 60,000 tested, 0.1% active | AID 373, 2006 | activation, % at 4.5 µM | Sphingosine 1-phosphate receptor 3 (Homo sapiens), Q99500 | S1P3 NFAT-BLA reporter cells, agonism, FRET ratio; relative to 1 µM S1P, basal subtracted;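 active = activation above the screen-wide mean plus 3 SD, cut at about 4.5% in these data, passing the limit was not always enough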
# Target sequence (Q99500 whole entry, looked up): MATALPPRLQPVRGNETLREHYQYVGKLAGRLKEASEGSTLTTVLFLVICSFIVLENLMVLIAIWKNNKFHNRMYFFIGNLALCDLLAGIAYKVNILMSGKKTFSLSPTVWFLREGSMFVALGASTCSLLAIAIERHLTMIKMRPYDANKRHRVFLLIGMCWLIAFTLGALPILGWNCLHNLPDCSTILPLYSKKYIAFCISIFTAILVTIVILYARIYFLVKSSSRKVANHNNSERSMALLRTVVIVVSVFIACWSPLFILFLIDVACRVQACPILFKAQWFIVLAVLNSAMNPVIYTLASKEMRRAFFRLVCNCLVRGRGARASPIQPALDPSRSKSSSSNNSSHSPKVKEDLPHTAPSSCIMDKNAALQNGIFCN
#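 Assay system: CHO cells stably expressing human S1P3, Gα16 and NFAT-β-lactamase reporter. Timing: overnight plating, 4 h compound 37 °C, 2 h substrate RT. Signal: β-lactamase FRET emission ratio 460/535 nm. Measure: percent activation versus median 1 µM S1P response, basal-subtracted, per plate. Repeats: primary screen single test, confirmation screen in triplicate.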
# S1P1 ag-PAM: S1P1 agonists and agonism potentiators, primary screen, cell-based, primary and confirmation screens, CRE-bla reporter; activation, % at 9.5 µM; 56,000 tested, 0.57% active; S1P1 CRE-bla cells, forskolin, beta-lactamase FRET, potentiator mode; S1P1 agonist co-added at EC20, 2 nM; 100% = saturating reference agonist, 0% = basal; Sphingosine 1-phosphate receptor 1 (Homo sapiens), P21453;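 active = activation above a cutoff set at the mean activation of all tested compounds plus 3 SD, cut at about 54% in these data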;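 note: forskolin at 4 µM as EC80 and the EC20 agonist is SEW2871; 100% = SEW2871 at its EC100 plus forskolin at EC80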
# M1 antag confirm: rat M1 muscarinic receptor antagonists, confirmation, CHO cells, Fluo-4 calcium, duplicate | 1,700 tested, 43% active | AID 677, 2007 | ACh EC80 antagonism; active compounds read low | shares compounds with M1 antagonist | calcium response (max-min fluorescence) at 10 µM;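 active = calcium response below the same-plate mean of wells given acetylcholine alone at its 80%-effect dose, minus 3 SD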;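 note: raw fluorescence intensity difference in arbitrary instrument units and not normalized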
# mGluR4 antag: human mGluR4 response to M1 antagonist hits, M1 allosteric modulator project, cell-based, antagonist mode, secondary assay 1. shares compounds with M1 antagonist. CHO-mGluR4 calcium flux, Fluo-4 fluorescence, glutamate EC80; active compounds read low. fluorescence response (max-min) at 10 µM. 1,700 tested, 0.9% active. AID 678, 2007;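 active = fluorescence response below the plate's average for near-maximal glutamate wells, less 3 SD of those wells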;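 note: raw unnormalized fluorescence span taken in the window right after glutamate addition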
# D1 PAM confirm: D1 receptor positive allosteric modulators, retest, confirmation, cell-based, HEK293 D1, CRE-luciferase, duplicate | shares compounds with D1 allo mod | dopamine EC30 potentiation; active compounds read high | luminescence at 10 µM | 2,200 tested, 88% active;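 active = luminescence in either of two replicates above the same-plate mean plus 3 SD of the low-dose dopamine control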
# D1 no dopamine: D1 receptor agonism without dopamine, confirmation, mechanism study for D1 allosteric modulator project, cell-based, HEK293 D1, CRE-luciferase, secondary assay 1; shares compounds with D1 allo mod; luminescence, no dopamine; active compounds read high; luminescence at 10 µM; 1,900 tested, 0.8% active; in the data active = luminescence above about 3900
# Isoprot counter: alters isoproterenol CRE-luciferase response in HEK293 cells; shares compounds with D1 allo mod; HEK293 D1 CRE-luciferase, isoproterenol EC30 counter-screen; active compounds read high; luminescence at 10 µM; 2,200 tested, 63% active; AID 647;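 active = luminescence in either replicate above plate mean of wells with a partly effective reference agonist dose plus 3 SD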;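 note: isoproterenol raises cAMP through native beta-adrenoceptor Gs so signal bypasses D1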
# * hit, by the source's call; . = no result given. Rows were chosen to be rich in hits. Some 11% of all compounds tested hit in one or more screens of this group.
SMILES,M1 antagonist,D1 allo mod,TNAP act mid DEA,M1 ag,S1P3 ag,S1P1 ag-PAM,D1 PAM confirm,D1 no dopamine,Isoprot counter,others
Cc1cc(=O)oc2cc(OC(C)C(=O)Nc3nccs3)ccc12 (stereo not given),-0.805,4.57*,1,-0.777,0.0,-17.5,12128*,1736,3488*,
COc1ccc(S(=O)(=O)Nc2ccc3c(c2)OCO3)cc1OC,0.374,3.06*,0.9,0.37,0.5,-2.7,9304*,1612,2820,
c1ccc(-c2nc3ccccc3c3nncn23)cc1,0.706,7.16*,0.8,-0.222,0.7,0.0,7952*,1508,3284,
COCCn1c(C2CCCCC2)nc2sc3ccccc3c(=O)c2c1=O,-0.0178,3.37*,0.8,0.000863,-0.3,-10.6,10064*,.,2492,
CCCSc1nsc(SCCC)c1C(N)=O,-0.552,4.4*,0.9,-0.00525,-0.8,-16.8,9628*,1436,3348,
CC1(C)CC(=O)C(C=NCC2CCN(C(=O)Nc3ccccc3)CC2)=C(O)C1,0.145,0.419,0.9,0.161,-1.6,-7.0,.,.,.,
Cn1c(N2CCCC2)nc2c1c(=O)n(Cc1ccc(F)cc1)c(=O)n2C,0.844,4.46*,0.9,0.225,0.9,-30.4,12452*,1616,4528*,
C/C=C/Cn1c(SCc2ccccc2)nc2c1c(=O)[nH]c(=O)n2C,-2.71*,15.1*,1,0.672,-0.6,-4.6,16256*,1572,4120*,M1 antag confirm=589;mGluR4 antag=245
COc1ccc(C(=O)Nc2nnc(Cc3cccs3)s2)cc1OC,-17.4*,3.05*,0.9,-1.09,-1.5,-15.9,9388*,1740,4460,M1 antag confirm=621;mGluR4 antag=244
COC(=O)NCc1cc2cc(Cl)ccc2[nH]1,-0.155,-0.582,0.9,0.334,-1.2,12.4,.,.,.,
COC(=O)COn1c(SCC(=O)OC)nc2ccccc2c1=O,0.114,.,1,-0.0313,-1.7,-8.9,.,.,.,
COc1ccc(C(=O)Nc2ccccc2N2CCOCC2)cc1Br,0.00493,.,0.9,1.58,-3.5,-1.2,.,.,.,
Cc1cc(C)n(CC(=O)n2c3c(c4ccccc42)CCCC3)n1,-0.956,5.67*,0.9,-0.167,-3.2,-12.8,11600*,1728,2872,
Clc1cccc(Nc2c3c(nc4ncnn24)CCC3)c1,-0.107,4.71*,1.2,-1.74,0.4,-14.9,8280*,1584,3144,
CCN(CCCNC(=O)CN(C)S(=O)(=O)c1cccc2nsnc12)c1cccc(C)c1,-0.358,3.49*,0.9,-0.265,0.2,2.2,13504*,1728,3116,
N#Cc1c2n(c3c(=O)n(Cc4ccc(Cl)cc4)cnc13)CCCC2,-0.259,2.64*,0.9,-0.606,0.2,.,10052*,1408,3896*,
CCC(NC(C)C)C(O)c1ccc(O)c2[nH]c(=O)ccc12 (stereo not given),0.805,14.1*,1,0.238,-1.8,-11.7,8644*,3980*,5668*,
O=C(COC(=O)Cn1cnc2ccccc21)NCCC1=CCCCC1,-0.126,-0.288,1,0.321,-1.1,-12.0,.,.,.,
CCOC(=O)C1=C(c2ccccc2)N2CCS(=O)(=O)N=C2S1,0.766,7.12*,0.8,0.0354,1.1,-2.1,9940*,1656,2960,
COc1cccc(NC(=O)CSCc2n[nH]c(=O)[nH]2)c1,-0.336,0.926,0.8,0.656,-0.4,.,.,.,.,
COc1nc(N(C#N)CC(N)=O)nc(N2CCCC2)n1,0.0962,8.38*,1,-0.55,1.2,-27.6,20228*,1780,6184*,
CCCc1cc(C(=O)Nc2sc(C(C)=O)c(C)c2C(=O)OCC)no1,0.429,6.53*,1,0.661,-1.0,-38.5,7336*,1520,2620,
CCOc1nc(C#N)nc(N2CCCCC2)n1,-1.2*,2.56*,1,-1.64,-0.2,-25.3,10912*,1612,3268*,M1 antag confirm=430*;mGluR4 antag=234
CCOC(=O)c1[nH]c(C)c(C(=O)NC2CCN(C(=O)OCC)CC2)c1C,-0.192,2.13*,1,0.033,-0.2,-20.7,5396,1508,3156,
Cc1cccc(-c2noc(CCCC(=O)Nc3cccnc3)n2)c1,-0.00223,.,0.9,-0.463,0.0,7.3,.,.,.,
SMILES,M1 antagonist,D1 allo mod,TNAP act mid DEA,M1 ag,S1P3 ag,S1P1 ag-PAM,D1 PAM confirm,D1 no dopamine,Isoprot counter,others
CCOC(=O)c1cnn(-c2cccc(Cl)c2)c1N,-0.627,4.58*,0.9,-0.517,0.1,-22.2,12468*,1660,3736,
CSc1nncc(-c2ccc(F)cc2)n1,2.62*,8.24*,0.9,0.793,-1.5,0.5,8776*,.,2888*,
COc1ccc(S(=O)(=O)N2CCN(CC(=O)Nc3ccc(C)c(F)c3)CC2)cc1,0.395,-0.733,0.9,-2.01,-0.9,-6.0,.,.,.,
CC(C)CCSc1nc(N)c(C#N)cc1C#N,-1.69,7.71*,1,-0.398,-0.2,.,14056*,1652,4940*,
CCc1nnc(NC(=O)CSc2nnc(COc3ccccc3)n2Cc2ccccc2)s1,-0.114,0.214,0.9,-0.0456,-0.1,-21.7,.,.,.,
CN1CCN(CCCNC(=O)C2CCN(c3nnc(-n4cccc4)s3)CC2)CC1,-0.897,.,1,0.00275,0.2,-2.1,.,.,.,

# High-throughput results from PubChem.
